The source made the active and inactive calls. No cut-off for these calls is given here.
Columns and labels:
Assay type in all cases: functional
M14 = experiment: Anticancer activity against human M14 cells
In short: (§1)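 NCI 60 human cancer cell line panel, multiple-dose testing at five concentrations (10^-4, 10^-5, 10^-6, 10^-7 and 10^-8 M). Dose-response curves plot cytotoxic effect against log10 of drug concentration for each cell line. GI50 is the molar concentration giving 50% growth inhibition; LC50 is the concentration killing 50% of cells.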

HCC 2998 = experiment: Anticancer activity against human HCC2998 cells; in short: as §1
NCI-H460 = experiment: Anticancer activity against human NCI-H460 cells; in short: as §1
ACHN = experiment: Anticancer activity against human ACHN cells; in short: as §1
CAKI-1 = experiment: Anticancer activity against human CAKI-1 cells; in short: as §1
NCI-H522 = experiment: Anticancer activity against human NCI-H522 cells; in short: as §1
SK-MEL-28 = experiment: Anticancer activity against human SK-MEL-28 cells; in short: as §1
MDA-MB-468 = experiment: Anticancer activity against human MDA-MB-468 cells; in short: as §1
HOP-62 = experiment: Anticancer activity against human HOP62 cells; in short: as §1
HT-29 = experiment: Anticancer activity against human HT-29 cells; in short: as §1
K562 = experiment: Anticancer activity against human K562 cells; in short: as §1
SW-620 = experiment: Anticancer activity against human SW620 cells
In short: (§2)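 NCI 60 human tumour cell line screen. A single-concentration pre-screen was run at 10^-5 M. Compounds selected from it were then tested at five concentrations, 10^-4 to 10^-8 M. Dose-response curves plotted cytotoxic effect against log10 of the drug concentration for each cell line. GI50 is the molar concentration giving 50% growth inhibition, and LC50 the concentration killing 50% of cells.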

[1] = Anticancer activity against human UACC257 cells; in short: as §2
[2] = Anticancer activity against human OVCAR4 cells; in short: as §1
[3] = Anticancer activity against human UO31 cells; in short: as §2
CCRF-CEM = experiment: Anticancer activity against human CCRF-CEM cells; in short: as §1
MDA-MB-231 = experiment: Anticancer activity against human MDA-MB-231 cells; in short: as §1
[4] = Anticancer activity against human LOXIMVI cells; settings: LOX IMVI; in short: as §1
SF-268 = experiment: Anticancer activity against human SF268 cells; in short: as §1
[5] = Anticancer activity against human SF295 cells; in short: as §1
MCF7 = experiment: Anticancer activity against human MCF7 cells; in short: as §1
SNB-75 = experiment: Anticancer activity against human SNB75 cells; in short: as §2
U-251 = experiment: Anticancer activity against human U251 cells; in short: as §2
NCI-H226 = experiment: Anticancer activity against human NCI-H226 cells; in short: as §1
[6] = Anticancer activity against human HCT116 cells; in short: as §1
786-0 = experiment: Anticancer activity against human 786-0 cells; in short: as §1
[7] = Anticancer activity against human Hs 578T cells; in short: as §1
SNB-19 = experiment: Anticancer activity against human SNB19 cells; in short: as §1
A549 = experiment: Anticancer activity against human A549 cells; in short: as §1
SK-MEL-5 = experiment: Anticancer activity against human SK-MEL-5 cells; in short: as §1
SK-MEL-2 = experiment: Anticancer activity against human SK-MEL-2 cells; in short: as §1
[8] = Anticancer activity against human OVCAR5 cells; in short: as §1
[9] = Anticancer activity against human BT549 cells; in short: as §1
RXF 393 = experiment: Anticancer activity against human RXF393 cells; in short: as §1
[10] = Anticancer activity against human HCT15 cells; in short: as §1
A498 = experiment: Anticancer activity against human A498 cells; in short: as §1
UACC-62 = experiment: Anticancer activity against human UACC62 cells; in short: as §2
[11] = Anticancer activity against human SKOV3 cells; in short: as §1
[12] = Anticancer activity against human OVCAR3 cells; in short: as §1
DU-145 = experiment: Anticancer activity against human DU145 cells after 48 hrs; settings: DU-145, 48 h; in short: as §1
HL-60(TB) = experiment: Anticancer activity against human HL-60(TB) cells; in short: as §1
[13] = Anticancer activity against human PC3 cells; in short: as §1
TK-10 = experiment: Anticancer activity against human TK10 cells; in short: as §2
SR = experiment: Anticancer activity against human SR cells; in short: as §2
[14] = Anticancer activity against human NCI-ADR-RES cells; in short: as §1
[15] = Anticancer activity against human RPMI8226 cells; in short: as §1
[16] = Anticancer activity against human SF539 cells; in short: as §1
MDA-MB-435 = experiment: Anticancer activity against human MDA-MB-435 cells; in short: as §1
NCI-H322M = experiment: Anticancer activity against human NCI-H322M cells after 48 hrs; in short: as §1
T47D = experiment: Anticancer activity against human T47D cells; in short: as §2
SN12C = experiment: Anticancer activity against human SN12C cells; in short: as §1
Malme-3M = experiment: Anticancer activity against human MALME-3M cells; in short: as §1
[17] = Anticancer activity against human COLO205 cells; in short: as §1
KM12 = experiment: Anticancer activity against human KM12 cells; in short: as §1
NCI-H23 = experiment: Anticancer activity against human NCI-H23 cells; in short: as §1
[18] = Anticancer activity against human MOLT4 cells; in short: as §1
[19] = Anticancer activity against human OVCAR8 cells; in short: as §1
IGROV-1 = experiment: Anticancer activity against human IGROV1 cells; in short: as §1
[20] = read-out: LC50 (the source's name)

## C/C1=C\CC[C@@]2(C)O[C@@H]2[C@H]2OC(=O)C(Cn3ccnc3I)[C@@H]2CC1 (stereo partly specified)
M14
  GI50: 16.5 µM
M14; [20]
  CC50: 65.6 µM
HCC 2998
  GI50: inactive
  LC50: inactive
NCI-H460
  GI50: 30.1 µM
NCI-H460; [20]
  CC50: > 100 µM
ACHN
  GI50: 10.5 µM
ACHN; [20]
  CC50: 47.4 µM
CAKI-1
  GI50: 6.61 µM
CAKI-1; [20]
  CC50: 49.5 µM
NCI-H522
  GI50: 1.71 µM
NCI-H522; [20]
  CC50: 6.34 µM
SK-MEL-28
  GI50: 16.1 µM
SK-MEL-28; [20]
  CC50: 73 µM
MDA-MB-468
  GI50: 11.1 µM
  LC50 (concentration killing 50% of cells): 60.4 µM
HOP-62
  GI50: 47.4 µM
HOP-62; [20]
  CC50: > 100 µM
HT-29
  GI50: 17.6 µM
HT-29; [20]
  CC50: 61.5 µM
K562
  GI50: 7.36 µM
K562; [20]
  CC50: 90 µM
SW-620
  GI50: 11.4 µM
SW-620; [20]
  CC50: 62.8 µM
[1]; UACC-257
  GI50: 12 µM
[1]; UACC-257, read-out: LC50 (the source's name)
  CC50: 53.9 µM
[2]; OVCAR-4
  GI50: 13.2 µM
[2]; OVCAR-4, read-out: LC50 (the source's name)
  CC50: 60 µM
[3]; UO-31
  GI50: 10.8 µM
[3]; UO-31, read-out: LC50 (the source's name)
  CC50: 50 µM
CCRF-CEM
  GI50: 6.13 µM
CCRF-CEM; [20]
  CC50: 79.6 µM
MDA-MB-231
  GI50: 16.4 µM
  LC50 (concentration killing 50% of cells): 59.6 µM
[4]
  GI50: 14.9 µM
[4]; [20]
  CC50: 60.9 µM
SF-268
  GI50: 23 µM
SF-268; [20]
  CC50: > 100 µM
[5]; SF-295
  GI50: 32.1 µM
[5]; SF-295, read-out: LC50 (the source's name)
  CC50: > 100 µM
MCF7
  GI50: 9.79 µM
MCF7; [20]
  CC50: > 100 µM
SNB-75
  GI50: 19.3 µM
SNB-75; [20]
  CC50: > 100 µM
U-251
  GI50: 36.7 µM
U-251; [20]
  CC50: > 100 µM
NCI-H226
  GI50: 15.4 µM
NCI-H226; [20]
  CC50: 62.3 µM
[6]; HCT-116
  GI50: 11.8 µM
[6]; HCT-116, read-out: LC50 (the source's name)
  CC50: 49 µM
786-0
  GI50: 14.3 µM
786-0; [20]
  CC50: 53 µM
[7]
  GI50: 21.3 µM
[7]; [20]
  CC50: > 100 µM
SNB-19
  GI50: > 100 µM
SNB-19; [20]
  CC50: > 100 µM
A549
  GI50: 19.8 µM
A549; [20]
  CC50: > 100 µM
SK-MEL-5
  GI50: 18.5 µM
  LC50: 95.6 µM
SK-MEL-2
  GI50: 18.6 µM
SK-MEL-2; [20]
  CC50: 66.1 µM
[8]; OVCAR-5
  GI50: 13.7 µM
[8]; OVCAR-5, read-out: LC50 (the source's name)
  CC50: 52.5 µM
[9]; BT-549
  GI50: 15.9 µM
[9]; BT-549, read-out: LC50 (the source's name)
  CC50: 55.3 µM
RXF 393
  GI50: inactive
  LC50: inactive
[10]; HCT-15
  GI50: 10.7 µM
[10]; HCT-15, read-out: LC50 (the source's name)
  CC50: 55.6 µM
A498
  GI50: 45.2 µM
A498; [20]
  CC50: > 100 µM
UACC-62
  GI50: inactive
  LC50: inactive
[11]; SK-OV-3
  GI50: 47.3 µM
[11]; SK-OV-3, read-out: LC50 (the source's name)
  CC50: > 100 µM
[12]; OVCAR-3
  GI50: 6.85 µM
[12]; OVCAR-3, read-out: LC50 (the source's name)
  CC50: 50.8 µM
DU-145
  GI50: 18.8 µM
DU-145; [20]
  CC50: 68.3 µM
HL-60(TB)
  GI50: 6.9 µM
HL-60(TB); [20]
  CC50: 77.5 µM
[13]; PC-3
  GI50: 23.1 µM
[13]; PC-3, read-out: LC50 (the source's name)
  CC50: 100 µM
TK-10
  GI50: inactive
  LC50: inactive
SR
  GI50: 13.6 µM
SR; [20]
  CC50: > 100 µM
[14]
  GI50: 31.2 µM
[14]; [20]
  CC50: > 100 µM
[15]; RPMI-8226
  GI50: 17 µM
[15]; RPMI-8226, read-out: LC50 (the source's name)
  CC50: > 100 µM
[16]; SF-539
  GI50: 16.7 µM
[16]; SF-539, read-out: LC50 (the source's name)
  CC50: 60.8 µM
MDA-MB-435
  GI50: 13.8 µM
MDA-MB-435; [20]
  CC50: 59.5 µM
NCI-H322M
  GI50: 61.3 µM
NCI-H322M; [20]
  CC50: > 100 µM
T47D
  GI50: 9.88 µM
T47D; [20]
  CC50: 54.3 µM
SN12C
  GI50: 17.7 µM
SN12C; [20]
  CC50: 84.1 µM
Malme-3M
  GI50: 10.9 µM
Malme-3M; [20]
  CC50: 62.7 µM
[17]; COLO 205
  GI50: 14.5 µM
[17]; COLO 205, read-out: LC50 (the source's name)
  CC50: 58.8 µM
KM12
  GI50: 43.2 µM
KM12; [20]
  CC50: > 100 µM
NCI-H23
  GI50: 23.7 µM
NCI-H23; [20]
  CC50: > 100 µM
[18]; MOLT-4
  GI50: 19.6 µM
[18]; MOLT-4, read-out: LC50 (the source's name)
  CC50: 97.9 µM
[19]; OVCAR-8
  GI50: 16.6 µM
[19]; OVCAR-8, read-out: LC50 (the source's name)
  CC50: 59.9 µM
IGROV-1
  GI50: 20 µM
IGROV-1; [20]
  CC50: 75.6 µM
